# Measurements from different studies.
# Target: RAC-beta serine/threonine-protein kinase (AKT2, Homo sapiens, UniProt P31751)
Compound,assay,conditions,measurement,value
C[C@@]1(Cc2ccc(C#N)cc2)C(=O)N(c2cc(Cl)cc(Cl)c2)c2ncc(C(=O)NC3(c4nc(C5CCC5)no4)CC3)n21,"cell-free assay, competition with immobilised ligand",1 µM,remaining binding,100%
C=CC(=O)Nc1cc(Nc2nccc(Nc3cc(Cl)c(F)cc3C(C)(C)O)n2)c(OC)cc1N1CC[C@@H](N(C)C)C1,"enzyme activity, inhibitor",1 µM,inhibition,-10%
COc1cc(Cl)c(C(=O)N[C@@H](CN[C@H]2CC[C@@H](N)CC2)Cc2ccc(C#N)cc2)cc1-c1ccc(CN[C@H](C)c2ccc(C)cc2)o1,"enzyme activity, inhibitor",1 µM,remaining activity,65%
Cc1nccc(COC(=O)N2C[C@@H]3[C@@H](CNC(=O)c4ccc5[nH]nnc5c4)[C@@H]3C2)n1,"cell-free assay, competition with immobilised ligand",1 µM,remaining binding,98%
Cc1sc(C(=O)NC2COC2)cc1-n1cc(NC(=O)Nc2c(F)cccc2Cl)cn1,"enzyme activity, inhibitor",10 µM,remaining activity,88.9%
Cc1cc(NC(=O)c2cccc3cc(-c4cccc5[nH]nc(N)c45)ccc23)ccc1F,"enzyme activity, inhibitor",0.1 µM,activity vs control,123%
CC(=O)N1CCC(c2ccc(C(=O)NC3=NCCN3)cc2C(F)(F)F)CC1,"cell-free assay, competition with immobilised ligand",1 µM,remaining binding,91%
CNC(=O)c1cc(Oc2ccc(NC(=O)Nc3ccc(Cl)c(C(F)(F)F)c3)cc2)ccn1,cell-free assay,0.5 µM,remaining signal,103%
CNC(=O)c1ccc(Nc2ncc(C(F)(F)F)c(NCc3nccnc3N(C)S(C)(=O)=O)n2)cc1,"cell-free assay, competition with immobilised ligand",0.1 µM,remaining binding,77%
O=C(Nc1cc(-c2ccc(Cl)cc2)[nH]n1)C1CCCCC1,"enzyme activity, inhibitor",10 µM,activity vs control,75%
Nc1nc(Nc2ccc(S(N)(=O)=O)cc2)nn1C(=O)c1c(F)cccc1F,cell-free assay,0.5 µM,remaining signal,107%
CNC(=O)Nc1ccc2c(c1)CC[C@@]21OC(=O)N(CC(=O)N(Cc2ccc(F)cc2)[C@@H](C)C(F)(F)F)C1=O,"cell-free assay, competition with immobilised ligand",1 µM,remaining binding,80%
Nc1nc(NC2CCCCC2)sc1C(=O)c1ccccc1,"enzyme activity, inhibitor",10 µM,remaining activity,73%
c1ccc(N2CCN(Cc3nc4ccccc4[nH]3)CC2)nc1,"binding, competition with immobilised ligand",1 µM,remaining binding,100%
FC(F)c1nc2ccccc2n1-c1nc(N2CCOCC2)nc(N2CCOCC2)n1,"enzyme activity, inhibitor",10 µM,remaining activity,84%
Nc1nc(Nc2ccccc2)sc1C(=O)c1c(F)cccc1F,"enzyme activity, inhibitor",10 µM,remaining activity,85%
Cc1ccc(C(=O)NCc2ccsc2)cc1C#Cc1cn(C(C)C)c2ncnc(N)c12,"enzyme activity, inhibitor",1 µM,activity vs control,99%
Oc1cccc(-c2nc(N3CCOCC3)c3oc4ncccc4c3n2)c1,"enzyme activity, inhibitor",10 µM,remaining activity,114%
CC(C)(C)c1nc2c(s1)c1nc(N)ncc1c1ccc(NS(=O)(=O)c3c(F)cccc3F)c(F)c12,"enzyme activity, inhibitor, radiometric",1 µM,remaining activity,114%
CN1CC(Oc2cnc(C#N)cc2-c2ccn3nc(NC(=O)C4CC4)cc3c2)C1,"enzyme activity, inhibitor",1 µM,inhibition,-3%
COc1cc2ncnc(Nc3ccc(Oc4ccccc4)cc3C)c2cc1OC,"enzyme activity, inhibitor",1 µM,inhibition,7%
O=C1NC(=O)c2cc(Nc3ccc(F)cc3)c(Nc3ccc(F)cc3)cc21,cell-free assay,0.5 µM,remaining signal,95.1%
O=C(N[C@H]1CCCCC/C=C\C2C[C@@]2(C(=O)O)NC(=O)[C@@H]2C[C@@H](Oc3ccncc3)CN2C1=O)OC1CCCC1 (stereo partly drawn),"binding, competition with immobilised ligand",1 µM,remaining binding,85%
COc1cc(Nc2cnc(C#N)c(O[C@H](C)CN(C)C)n2)ncc1-c1cnn(C)c1,"enzyme activity, inhibitor, radiometric",1 µM,remaining activity,81%
CCN(CC)c1ccc(C2=NNC(=O)CC2C)cc1[N+](=O)[O-] (stereo not drawn),"enzyme activity, inhibitor",10 µM,remaining activity,101%
Nc1ncnc2occ(-c3ccc(NC(=O)Nc4cc(C(F)(F)F)ccc4F)cc3)c12,"cell-free assay, inhibitor",20 µM,remaining signal,95%
O=C(O)c1cc(-c2ccc(C3CCNCC3)cc2)c2ccc(-c3ccc(C(F)(F)F)cc3)cc2c1,"cell-free assay, competition with immobilised ligand",1 µM,remaining binding,95%
Oc1cccc(-c2nc(N3CCOCC3)c3oc4ncccc4c3n2)c1,cell-free assay,0.5 µM,remaining signal,99.1%
O=C(Nc1cnn(-c2csc(C(=O)NC3COC3)c2)c1)Nc1ccccc1Cl,"enzyme activity, inhibitor",5 µM,remaining activity,88.2%
CNc1cccc2cc(C(=O)Nc3ccc(C(=O)O)cc3)c(=O)[nH]c12,"enzyme activity, inhibitor",10 µM,inhibition,3.3%
